One series deals with L929. The experiment in a line: Cytotoxicity against mouse L929 cells at 0.1 mM after 24 hrs by MTT assay. It is filed as cell-based. The conditions noted are these: l929, 24 h, 100 µM. In short, it runs like this:
(§1)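 L929 mouse fibroblasts seeded at 3 × 10³ cells/well in 100 µl medium; cell-free medium wells as controls. Exposed to compounds at 10^-4 M for 24 h. Viable cells quantified by MTT with absorbance read at 570 nm. Viability given as percent of absorbance of unexposed cells. Each experiment repeated three times.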
For orientation: Tetrazolium dyes change colour on reduction, which living cells bring about.

Series [1] has as its system Mycobacterium tuberculosis. Briefly: Antimycobacterial activity against Mycobacterium tuberculosis H37Ra ATCC 25177 by microbroth dilution method. It is filed as functional. In short, it runs like this: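 M. tuberculosis H37Ra (ATCC 25177) colonies suspended in Middlebrook 7H9 broth to 1.0 McFarland, diluted tenfold, mixed 1:1 with twofold compound dilutions (DMSO stocks; final 256 to 1 µg/mL). Growth was checked by Kinyoun acid-fast smear. MIC = lowest concentration giving complete inhibition.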
(In general: Broth dilution looks for growth in wells or tubes with falling amounts of substance.)

Series [2] is described as follows: Cytotoxicity against mouse L929 cells at 0.1 mM assessed as cell viability after 24 hrs by MTT assay. The series is classed as cell-based. The following applies: read-out: Activity. In short, it runs like this:
as §1

≈ marks a conversion by molar mass, not a printed value.

Usually MBC stands for the lowest tested concentration that kills the bacteria rather than only halting them. For orientation: MIC means the smallest concentration in the dilution series that meets the test's criterion for growth inhibition. A low value points to inhibition by little substance.

As to `CC(=O)NS(=O)(=O)c1ccc(N2C(=O)c3ccccc3C2=O)cc1`, in the series with L929, the Activity result is “Non-toxic”. Also, in series [1], the MBC turned out to be 256 µg/mL (≈ 743 µM) and inhibition of growth (MIC) required 256 µg/mL (≈ 743 µM).
Regarding `O=C(NS(=O)(=O)c1ccc(N2C(=O)c3ccccc3C2=O)cc1)c1ccccc1`, the Activity entry in the series on L929 is “Non-toxic”. In series [1], this compound had an MBC of 256 µg/mL (≈ 630 µM) and an MIC of 128 µg/mL (≈ 315 µM).
As to `O=C1c2ccccc2C(=O)N1c1ccc(S(=O)(=O)Nc2nccs2)cc1`, in the series on L929, the Activity result was “Non-toxic”. In series [1], the MBC amounted to 256 µg/mL (≈ 664 µM) and the MIC was 256 µg/mL (≈ 664 µM).
With `CC(=O)NS(=O)(=O)c1ccc(N2C(=O)c3c(F)c(F)c(F)c(F)c3C2=O)cc1`, the Activity entry with L929 is “Non-toxic”. In addition, in series [1], the MBC is 128 µg/mL (≈ 307 µM) and it took 64 µg/mL (≈ 154 µM) to inhibit growth (MIC).
The matching figures for `O=C(NS(=O)(=O)c1ccc(N2C(=O)c3c(F)c(F)c(F)c(F)c3C2=O)cc1)c1ccccc1`: “Non-toxic”, 128 µg/mL (≈ 268 µM) and 64 µg/mL (≈ 134 µM).
For the compound `O=C1c2c(F)c(F)c(F)c(F)c2C(=O)N1c1ccc(S(=O)(=O)Nc2ncccn2)cc1`, the Activity result in the series on L929 was “Non-toxic”. In series [1], this compound gave an MBC of 64 µg/mL (≈ 141 µM) and an MIC of 32 µg/mL (≈ 70.7 µM).
`Cc1cc(C)nc(NS(=O)(=O)c2ccc(N3C(=O)c4c(F)c(F)c(F)c(F)c4C3=O)cc2)n1`: the Activity entry in the series with L929 is given as “Toxic”. In addition, in series [1], the minimum bactericidal concentration (MBC) turned out to be 128 µg/mL (≈ 266 µM) and the MIC came out at 32 µg/mL (≈ 66.6 µM).
The matching figures for `O=C1c2c(F)c(F)c(F)c(F)c2C(=O)N1c1ccc(S(=O)(=O)Nc2nccs2)cc1`: “Non-toxic”, 64 µg/mL (≈ 140 µM) and 64 µg/mL (≈ 140 µM).
For `Cc1cc(NS(=O)(=O)c2ccc(N3C(=O)c4c(F)c(F)c(F)c(F)c4C3=O)cc2)no1`, the viability at 24 h, 100 µM in series [2] was less than 50%. Further, the Activity entry in the series with L929 was “Toxic”. Besides, in series [1], the minimal bactericidal concentration (MBC) is 128 µg/mL (≈ 281 µM) and the MIC worked out at 32 µg/mL (≈ 70.3 µM).
As for `Cc1ccnc(NS(=O)(=O)c2ccc(N3C(=O)c4c(F)c(F)c(F)c(F)c4C3=O)cc2)n1`, in series [1], the MBC amounted to 256 µg/mL (≈ 549 µM) and the MIC amounted to 128 µg/mL (≈ 274 µM).
Take `COc1ncnc(NS(=O)(=O)c2ccc(N3C(=O)c4c(F)c(F)c(F)c(F)c4C3=O)cc2)c1OC`: the viability at 24 h, 100 µM in series [2] is less than 50%. Moreover, in the series with L929, the Activity entry is given as “Toxic”. In series [1], this compound yielded an MBC of 64 µg/mL (≈ 125 µM) and an MIC of 32 µg/mL (≈ 62.5 µM).
`NNC(=O)c1ccncc1` [ISONIAZID]: in series [1], the MIC is less than 0.2 µg/mL.
In series [1], `Nc1ccc(S(=O)(=O)NC(=O)c2ccccc2)cc1` [SULFABENZAMIDE] came in with an MBC of 256 µg/mL (≈ 926 µM) and a minimum inhibitory concentration (MIC) of 32 µg/mL (≈ 116 µM).
The matching figures for `CC(=O)NS(=O)(=O)c1ccc(N)cc1` [SULFACETAMIDE]: 256 µg/mL (≈ 1190 µM) and 64 µg/mL (≈ 299 µM).
Turning to `Nc1ccc(S(=O)(=O)Nc2ncccn2)cc1` [SULFADIAZINE], in series [1], the MBC was 128 µg/mL (≈ 511 µM) and inhibition of growth (MIC) required 8 µg/mL (≈ 32 µM).
In the case of `COc1ncnc(NS(=O)(=O)c2ccc(N)cc2)c1OC` [SULFADOXINE], in series [1], the MBC was found to be 256 µg/mL (≈ 825 µM) and the MIC was 32 µg/mL (≈ 103 µM).
The matching figures for `Cc1ccnc(NS(=O)(=O)c2ccc(N)cc2)n1` [SULFAMERAZINE]: 256 µg/mL (≈ 969 µM) and 32 µg/mL (≈ 121 µM).
In series [1], `Cc1cc(C)nc(NS(=O)(=O)c2ccc(N)cc2)n1` [SULFAMETHAZINE] had an MBC of 256 µg/mL (≈ 920 µM) and an MIC of 32 µg/mL (≈ 115 µM).
Taken in the same sequence, the figures for `Cc1cc(NS(=O)(=O)c2ccc(N)cc2)no1` [SULFAMETHOXAZOLE] were 256 µg/mL (≈ 1010 µM) and 32 µg/mL (≈ 126 µM).
Turning to `Nc1ccc(S(=O)(=O)Nc2nccs2)cc1` [SULFATHIAZOLE], in series [1], the minimal bactericidal concentration (MBC) is 16 µg/mL (≈ 62.7 µM) and 4 µg/mL (≈ 15.7 µM) was the least that counted as inhibitory (MIC).
For the compound `O=C1CCC(N2C(=O)c3ccccc3C2=O)C(=O)N1` (stereo not drawn) [THALIDOMIDE], in series [1], the MBC worked out at 256 µg/mL (≈ 991 µM) and the lowest concentration to inhibit growth (MIC) was 128 µg/mL (≈ 496 µM).

The values above are taken from ChEMBL document CHEMBL2046301, “Synthesis and antimycobacterial activity of some phthalimide derivatives” (Bioorg Med Chem, 2012).
